Data set [1] is described as follows: Cytotoxicity against human DU145 cells. It is filed as cell-based. Conditions: DU-145 cells.
The next data set concerns SF-268. Kind of data set: Cytotoxicity against human SF268 cells. In kind it is functional.
A short description of data set [2]: Cytotoxicity against human SN12C cells. It is filed as cell-based.
Data set [3] in a line: Cytotoxicity against human UACC62 cells. In kind it is cell-based. Conditions: UACC-62 cells.
A short description of data set [4]: Cytotoxicity against human HCT116 cells. It is filed as cell-based. The note with it: HCT-116 cells.
Data set [5] in a line: Cytotoxicity against human […] cells. In kind it is cell-based.
Data set [6] can be described thus: Cytotoxicity against human OVCAR-3 cells. In kind it is cell-based.
Data set [7] is described as follows: Cytotoxicity against human HOP62 cells. In kind it is cell-based. Conditions: HOP-62 cells.
In data set [8] the target is T1, DNA topoisomerase 1 (Homo sapiens) (UniProt P11387).
T1 sequence (whole entry): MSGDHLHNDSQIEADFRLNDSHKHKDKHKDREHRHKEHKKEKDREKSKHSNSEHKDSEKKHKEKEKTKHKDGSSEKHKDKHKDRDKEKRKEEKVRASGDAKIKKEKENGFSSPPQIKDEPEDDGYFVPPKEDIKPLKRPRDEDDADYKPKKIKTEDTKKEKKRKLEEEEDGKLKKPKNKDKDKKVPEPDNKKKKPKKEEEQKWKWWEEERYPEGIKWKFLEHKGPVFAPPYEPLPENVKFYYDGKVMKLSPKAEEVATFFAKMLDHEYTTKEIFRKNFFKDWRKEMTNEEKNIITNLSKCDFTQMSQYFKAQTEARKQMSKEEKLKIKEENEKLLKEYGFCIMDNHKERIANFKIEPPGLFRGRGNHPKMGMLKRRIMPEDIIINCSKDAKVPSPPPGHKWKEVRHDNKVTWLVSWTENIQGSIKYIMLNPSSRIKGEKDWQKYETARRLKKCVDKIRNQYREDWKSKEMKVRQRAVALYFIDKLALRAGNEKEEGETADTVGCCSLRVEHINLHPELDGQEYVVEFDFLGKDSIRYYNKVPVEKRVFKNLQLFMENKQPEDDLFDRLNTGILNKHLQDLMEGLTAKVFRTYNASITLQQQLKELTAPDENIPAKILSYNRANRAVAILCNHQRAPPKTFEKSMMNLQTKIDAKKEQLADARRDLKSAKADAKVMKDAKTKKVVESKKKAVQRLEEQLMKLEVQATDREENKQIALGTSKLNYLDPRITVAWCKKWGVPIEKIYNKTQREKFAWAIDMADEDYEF
In words: Inhibition of human recombinant topoisomerase 1-mediated DNA cleavage after 30 mins. The essentials: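 Human recombinant Top1 purified from baculovirus. Substrate: 161 bp PvuII/HindIII fragment of pBluescript SK(−), 3′-end labeled at the HindIII site by Klenow fill-in with [α-32P]-dGTP. About 50,000 dpm per reaction, incubated with Top1 plus drug for 30 min at 22 °C. Stopped with SDS (0.5% final). Run on denaturing 16% polyacrylamide/7 M urea gels and phosphorimaged. Cleavage scored semi-quantitatively (+ scale) against the parent indenoisoquinoline.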

In ChEMBL document CHEMBL1147131, “Investigation of the lactam side chain length necessary for optimal indenoisoquinoline topoisomerase I inhibition and cytotoxicity in human cancer cell cultures” (J Med Chem, 2007) one finds GI50 and Activity data, which are given here for four compounds.

Molecules are shown by their SMILES. The source made the active and inactive calls. No cut-off for these calls is given here.

With `NCCCCCCCn1c2c(c3ccccc3c1=O)C(=O)c1ccccc1-2`, the GI50 was found to be 832 nM in [1]; 1780 nM in the data set on SF-268; 1660 nM in data set [2]; 2000 nM in data set [3]; 1260 nM in data set [4]; 2240 nM in data set [5]. The GI50 in data set [6] is 1700 nM; in data set [7], 1200 nM. For the same compound, in data set [8], the result was inactive.

Consider `NCCCCCCCCCCn1c2c(c3ccccc3c1=O)C(=O)c1ccccc1-2`, for which the GI50 in data set [1] is 3470 nM; in the data set with SF-268, 1820 nM; in [2], 3310 nM; in data set [3], 13800 nM; in data set [4], 2750 nM; in data set [5], 11700 nM. In addition, the 50% growth inhibitory concentration (GI50) in [6] turned out to be 10700 nM; in [7], 4790 nM. Also, in data set [8], the outcome was inactive.

On to `NCCCCCn1c2c(c3ccccc3c1=O)C(=O)c1ccccc1-2`, for which the concentration for 50% growth inhibition (GI50) came to 347 nM in data set [1]; 871 nM with SF-268; 398 nM in [2]; 1350 nM in [3]; 200 nM in data set [4]; 1350 nM in data set [5]. Moreover, the values for the 50% growth inhibitory concentration (GI50) in [6] and in data set [7] were 708 nM and 288 nM, respectively. Moreover, the outcome in [8] was inactive.

`Nn1c2c(c3ccccc3c1=O)C(=O)c1ccccc1-2`: the concentration for 50% growth inhibition (GI50) was greater than 50100 nM in data set [1]; 28200 nM with SF-268; greater than 50100 nM in data set [2]; greater than 50100 nM in data set [3]; greater than 50100 nM in data set [4]; greater than 50100 nM in data set [5]. Besides, the results for the GI50 in data set [6] and in data set [7] were greater than 50100 nM and 24500 nM, respectively. Also, the outcome in [8] was inactive.

Usually GI50 stands for the concentration that inhibits growth by half. Lower therefore signals greater sensitivity of the cells.
